Reference: ChEMBL document CHEMBL1777788, “Synthesis and in vitro antimicrobial activities of new (cyano-NNO-azoxy)pyrazole derivatives” (2011)
In brackets after ≈: the same amount, converted by molar mass.

What was measured:
Candida parapsilosis [1] = experiment: Antimicrobial activity against Candida parapsilosis ATCC 22019 after 48 hrs by microdilution broth method; type: functional; conditions: Lodderomyces parapsilosis, ATCC 22019, 48 h
Procedure, shortened: (§1)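 Yeasts were grown overnight on Sabouraud dextrose agar at 35°C, suspended in water, and adjusted at 530 nm to McFarland 0.5 (approximately 1-5 x 10^6 CFU/ml). They were then diluted 1:100 and 1:20 in RPMI 1640 with 0.165 M MOPS and 2% glucose. Compound in DMSO was tested at ten concentrations, 0.25–256 mg/L, with incubation at 35°C. At 48 h, MIC was read spectrophotometrically as 50% turbidity reduction versus growth control.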

Candida albicans [2] = experiment: Antimicrobial activity against Candida albicans isolate 31 after 48 hrs by microdilution broth method; type: functional; conditions: isolate 31, 48 h; procedure, shortened: as §1
Candida albicans [3] = experiment: Antimicrobial activity against Candida albicans isolate 41 after 48 hrs by microdilution broth method; type: functional; conditions: isolate 41, 48 h; procedure, shortened: as §1
Candida albicans [4] = experiment: Antimicrobial activity against Candida albicans isolate 47 after 48 hrs by microdilution broth method; type: functional; conditions: isolate 47, 48 h; procedure, shortened: as §1
Candida albicans [5] = experiment: Antimicrobial activity against Candida albicans isolate 48 after 48 hrs by microdilution broth method; type: functional; conditions: isolate 48, 48 h; procedure, shortened: as §1
Pichia kudriavzevii [6] = experiment: Antimicrobial activity against Candida krusei isolate 31 after 48 hrs by microdilution broth method; type: functional; conditions: isolate 31, 48 h; procedure, shortened: as §1
Pichia kudriavzevii [7] = experiment: Antimicrobial activity against Candida krusei isolate 43 after 48 hrs by microdilution broth method; type: functional
Pichia kudriavzevii [8] = experiment: Antimicrobial activity against Candida krusei isolate 48 after 48 hrs by microdilution broth method; type: functional
Candida tropicalis [9] = experiment: Antimicrobial activity against Candida tropicalis isolate 33 after 48 hrs by microdilution broth method; type: functional; conditions: isolate 33, 48 h; procedure, shortened: as §1
Candida tropicalis [10] = experiment: Antimicrobial activity against Candida tropicalis isolate 11 after 48 hrs by microdilution broth method; type: functional; conditions: isolate 11, 48 h; procedure, shortened: as §1
Candida tropicalis [11] = experiment: Antimicrobial activity against Candida tropicalis isolate 22 after 48 hrs by microdilution broth method; type: functional; conditions: isolate 22, 48 h; procedure, shortened: as §1
Nakaseomyces glabratus [12] = experiment: Antimicrobial activity against Candida glabrata isolate 30 after 48 hrs by microdilution broth method; type: functional; procedure, shortened: as §1
Nakaseomyces glabratus [13] = experiment: Antimicrobial activity against Candida glabrata isolate 32 after 48 hrs by microdilution broth method; type: functional; conditions: isolate 32, 48 h; procedure, shortened: as §1
Nakaseomyces glabratus [14] = experiment: Antimicrobial activity against Candida glabrata isolate 46 after 48 hrs by microdilution broth method; type: functional; procedure, shortened: as §1
Nakaseomyces glabratus [15] = experiment: Antimicrobial activity against Candida glabrata isolate 49 after 48 hrs by microdilution broth method; type: functional; procedure, shortened: as §1
Candida parapsilosis [16] = experiment: Antimicrobial activity against Candida parapsilosis isolate 26 after 48 hrs by microdilution broth method; type: functional; conditions: Lodderomyces parapsilosis, isolate 26, 48 h; procedure, shortened: as §1
Candida parapsilosis [17] = experiment: Antimicrobial activity against Candida parapsilosis isolate 44 after 48 hrs by microdilution broth method; type: functional; conditions: Lodderomyces parapsilosis, isolate 44, 48 h; procedure, shortened: as §1
Candida parapsilosis [18] = experiment: Antimicrobial activity against Candida parapsilosis isolate 19 after 48 hrs by microdilution broth method; type: functional; conditions: Lodderomyces parapsilosis, isolate 19, 48 h; procedure, shortened: as §1
[19] = tested on: Cryptococcus deneoformans; experiment: Antimicrobial activity against Cryptococcus neoformans var. neoformans isolate 14 after 48 hrs by microdilution broth method; type: functional; conditions: isolate 14, 48 h; procedure, shortened: as §1
[20] = tested on: Cryptococcus deneoformans; experiment: Antimicrobial activity against Cryptococcus neoformans var. neoformans isolate 27 after 48 hrs by microdilution broth method; type: functional; conditions: isolate 27, 48 h; procedure, shortened: as §1
[21] = tested on: Cryptococcus deneoformans; experiment: Antimicrobial activity against Cryptococcus neoformans var. neoformans isolate 30 after 48 hrs by microdilution broth method; type: functional; conditions: isolate 30, 48 h; procedure, shortened: as §1
[22] = tested on: Cryptococcus deneoformans; experiment: Antimicrobial activity against Cryptococcus neoformans var. neoformans isolate 25 after 48 hrs by microdilution broth method; type: functional; conditions: isolate 25, 48 h; procedure, shortened: as §1
Pichia kudriavzevii [23] = experiment: Antimicrobial activity against Candida krusei ATCC 6258 after 48 hrs by microdilution broth method; type: functional; conditions: ATCC 6258, 48 h
Escherichia coli = experiment: Antimicrobial activity against Escherichia coli isolate after 24 hrs by microdilution broth method
Proteus mirabilis = experiment: Antimicrobial activity against Proteus mirabilis isolate after 24 hrs by microdilution broth method
Pseudomonas aeruginosa [24] = experiment: Antimicrobial activity against Pseudomonas aeruginosa isolate 1 after 24 hrs by microdilution broth method; conditions: isolate 1, 24 h
Pseudomonas aeruginosa [25] = experiment: Antimicrobial activity against Pseudomonas aeruginosa isolate 2 after 24 hrs by microdilution broth method; conditions: isolate 2, 24 h
Staphylococcus aureus [26] = experiment: Antimicrobial activity against methicillin-resistant Staphylococcus aureus isolate after 24 hrs by microdilution broth method
Staphylococcus aureus [27] = experiment: Antimicrobial activity against methicillin-susceptible Staphylococcus aureus isolate after 24 hrs by microdilution broth method

Compound	MIC (Candida parapsilosis [1]) [µg/mL]	MIC (Candida albicans [2]) [µg/mL]	MIC (Candida albicans [3]) [µg/mL]	MIC (Candida albicans [4]) [µg/mL]	MIC (Candida albicans [5]) [µg/mL]	MIC (Pichia kudriavzevii [6]) [µg/mL]	MIC (Pichia kudriavzevii [7]) [µg/mL]	MIC (Pichia kudriavzevii [8]) [µg/mL]	MIC (Candida tropicalis [9]) [µg/mL]	MIC (Candida tropicalis [10]) [µg/mL]	MIC (Candida tropicalis [11]) [µg/mL]	MIC (Nakaseomyces glabratus [12]) [µg/mL]	MIC (Nakaseomyces glabratus [13]) [µg/mL]	MIC (Nakaseomyces glabratus [14]) [µg/mL]	MIC (Nakaseomyces glabratus [15]) [µg/mL]	MIC (Candida parapsilosis [16]) [µg/mL]	MIC (Candida parapsilosis [17]) [µg/mL]	MIC (Candida parapsilosis [18]) [µg/mL]	MIC [19] [µg/mL]	MIC [20] [µg/mL]	other results
Cc1cc(-c2nn(C)c(C)c2/[N+]([O-])=N/C#N)on1	128 (≈ 520 µM)	128 (≈ 520 µM)	64 (≈ 260 µM)	128 (≈ 520 µM)	128 (≈ 520 µM)	64 (≈ 260 µM)	32 (≈ 130 µM)	64 (≈ 260 µM)	128 (≈ 520 µM)	128 (≈ 520 µM)	> 128	128 (≈ 520 µM)	32 (≈ 130 µM)	128 (≈ 520 µM)	128 (≈ 520 µM)	128 (≈ 520 µM)	128 (≈ 520 µM)	128 (≈ 520 µM)	2 (≈ 8.12 µM)	2 (≈ 8.12 µM)	MIC [21]: 2 µg/mL (≈ 8.12 µM); MIC [22]: 2 µg/mL (≈ 8.12 µM); MIC (Pichia kudriavzevii [23]): 32 µg/mL (≈ 130 µM); MIC (Escherichia coli): > 128 µg/mL; MIC (Proteus mirabilis): > 128 µg/mL; MIC (Pseudomonas aeruginosa [24]): > 128 µg/mL; MIC (Pseudomonas aeruginosa [25]): > 128 µg/mL; MIC (Staphylococcus aureus [26]): 2 µg/mL (≈ 8.12 µM); MIC (Staphylococcus aureus [27]): 4 µg/mL (≈ 16.2 µM)
Cc1cc(-c2nn(C)c(C)c2/[N+]([O-])=N/C#N)no1	128 (≈ 520 µM)	128 (≈ 520 µM)	128 (≈ 520 µM)	> 128	> 128	128 (≈ 520 µM)	64 (≈ 260 µM)	128 (≈ 520 µM)	> 128	> 128	> 128	128 (≈ 520 µM)	64 (≈ 260 µM)	128 (≈ 520 µM)	128 (≈ 520 µM)	128 (≈ 520 µM)	128 (≈ 520 µM)	128 (≈ 520 µM)	4 (≈ 16.2 µM)	4 (≈ 16.2 µM)	MIC [21]: 8 µg/mL (≈ 32.5 µM); MIC [22]: 8 µg/mL (≈ 32.5 µM); MIC (Pichia kudriavzevii [23]): 64 µg/mL (≈ 260 µM); MIC (Escherichia coli): > 128 µg/mL; MIC (Proteus mirabilis): > 128 µg/mL; MIC (Pseudomonas aeruginosa [24]): > 128 µg/mL; MIC (Pseudomonas aeruginosa [25]): > 128 µg/mL; MIC (Staphylococcus aureus [26]): 8 µg/mL (≈ 32.5 µM); MIC (Staphylococcus aureus [27]): 16 µg/mL (≈ 65 µM)
Cc1c(/[N+]([O-])=N/C#N)c(-c2cccs2)nn1C	16 (≈ 64.7 µM)	1 (≈ 4.04 µM)	0.5 (≈ 2.02 µM)	1 (≈ 4.04 µM)	1 (≈ 4.04 µM)	0.5 (≈ 2.02 µM)	1 (≈ 4.04 µM)	0.5 (≈ 2.02 µM)	8 (≈ 32.4 µM)	8 (≈ 32.4 µM)	16 (≈ 64.7 µM)	0.25 (≈ 1.01 µM)	0.25 (≈ 1.01 µM)	0.25 (≈ 1.01 µM)	0.25 (≈ 1.01 µM)	8 (≈ 32.4 µM)	8 (≈ 32.4 µM)	16 (≈ 64.7 µM)	2 (≈ 8.09 µM)	2 (≈ 8.09 µM)	MIC [21]: 2 µg/mL (≈ 8.09 µM); MIC [22]: 2 µg/mL (≈ 8.09 µM); MIC (Pichia kudriavzevii [23]): 0.5 µg/mL (≈ 2.02 µM); MIC (Escherichia coli): > 128 µg/mL; MIC (Proteus mirabilis): > 128 µg/mL; MIC (Pseudomonas aeruginosa [24]): > 128 µg/mL; MIC (Pseudomonas aeruginosa [25]): > 128 µg/mL; MIC (Staphylococcus aureus [26]): 4 µg/mL (≈ 16.2 µM); MIC (Staphylococcus aureus [27]): 8 µg/mL (≈ 32.4 µM)
